# From PubChem
# STAT1 act = increases IFN-gamma driven STAT1 reporter signal; activation (% of control), % at 5.5 µM; NIH 3T3 STAT1-luciferase reporter, luminescence; 100% = IFN-gamma alone, no compound; 200,000 compounds, 2.6% hits;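 active = activation above the screen-wide mean activation plus 3 SD, cut at about 130% in these data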;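 also: raw ratio to IFN-gamma control signal so 100% means no change and 0% no light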
# STAT3 activator = activators of IL-6 induced STAT3 signaling; U3A cells, IL-6 STAT3-luciferase reporter, luminescence; 100% = signal with IL-6 EC80 alone; activation (% of control), % at 5.6 µM; 190,000 compounds, 0.91% hits;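 active = activation above the screen-wide mean of compound activation plus 3 SD, cut at about 130% in these data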;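 also: 0% = background luminescence of wells with medium and substrate only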
#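 Assay system – human STAT1-deficient U3A cells with stable STAT3-luciferase reporter · Also added – IL-6 (33 ng/mL) · Schedule – compound 1 h, then IL-6 6 h at 37 °C · Technique – reporter luminescence signal · Evaluation – % activation versus median of IL-6-stimulated wells · Benchmarks – IL-6-only wells as 100% reference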
# STAT1 blocker = reduces IFN-gamma driven STAT1 reporter signal. NIH 3T3 STAT1-luciferase reporter, luminescence. inhibition, % at 5.5 µM. 200,000 compounds, 0.35% hits. AID 920;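 active = inhibition above a set limit, the mean inhibition across all tested compounds plus 3 SD, cut at about 34% in these data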;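 also: 0% = IFN-gamma with DMSO and 100% = IFN-gamma with 300 µM nifuroxazide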
# STAT3 inh-1 = inhibitors of IL-6 induced STAT3 signaling; U3A cells, IL-6 STAT3-luciferase reporter, luminescence; host cell line lacks STAT1; inhibition, % at 5.5 µM; 190,000 compounds, 0.89% hits; AID 862;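 active = inhibition above the mean inhibition across all screened compounds plus 3 SD, cut at about 44% in these data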;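 also: 0% = DMSO only wells and 100% = 100 µM nifuroxazide control wells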
# STAT3 inh-2 = STAT3 inhibition, confirmation assay. AID 1265. shares compounds with STAT3 inh-1. U3A cells, IL-6 STAT3 luciferase reporter, luminescence; cell line lacks STAT1. inhibition, % at 5.7 µM. 1,200 compounds, 45% hits;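 active = inhibition above the hit cutoff computed for the primary STAT3 screen, cut at about 44% in these data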;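 also: 0% = IL-6 plus DMSO and 100% = IL-6 plus nifuroxazide control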
# NFkB inh STAT3ct = inhibits NF-kappaB, counter-screen to STAT3 inhibitors. inhibition, % at 5.7 µM. shares compounds with STAT3 inh-1. HEK293T NF-kB luciferase reporter, TNF-alpha induced. 1,200 compounds, 36% hits;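 active = inhibition above the mean of solvent-only control wells plus 3 SD, cutoff set per campaign, cut at about 13% in these data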;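 also: 0% = TNF-alpha with DMSO and 100% = TNF-alpha with MG high control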
# STAT1 inh STAT3c = counter-screen for STAT3 inhibitors: STAT1 inhibition; shares compounds with STAT3 inh-1; 1,200 compounds, 27% hits; NIH 3T3 STAT1-luciferase reporter, IFN-gamma induced, luminescence; inhibition, % at 5.7 µM;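 active = inhibition above the mean plus 3 SD of solvent-only control wells, limit set per screening run, cut at about 16% in these data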;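 also: 0% = DMSO with IFN-gamma and 100% = nifuroxazide control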
# * = called active by the depositor; . = no result shown. This is a sample that favours compounds with a hit; in the whole collection about 4.3% have one here.
SMILES,STAT1 act,STAT3 activator,STAT1 blocker,STAT3 inh-1,STAT3 inh-2,NFkB inh STAT3ct,STAT1 inh STAT3c
C/C(=N/NC(=O)c1cccs1)c1c(C)[nH]n(-c2nc3ccccc3s2)c1=O,103.2,53.1,-3.5,55.7*,5.9,2.6,-3.9
COc1ccc2c(Cl)c(C(=O)NN3CCN(C)CC3)sc2c1,118.6,97.1,-23.6,8.2,.,.,.
CCC(=O)Nc1cccc2cccnc12,98.5,92.9,1.7,8.6,.,.,.
O=C1OC(Cc2ccccn2)C(O)=C1C1=NCCCN1 (stereo unspecified),110.4,100.5,-11.7,-1.7,.,.,.
O=C(/C=C/c1ccc(Cl)cc1Cl)Nc1cccc(S(=O)(=O)NC2=NCCC2)c1,78.5,57.2,21.8,52.4*,33.0,5.8,-4.8
CCCNC(=O)CN(C)CC(=O)Nc1ccccc1C#N,95.0,119.3,3.0,-23.1,.,.,.
COc1ccc(NS(=O)(=O)c2cccc(NC(=O)c3ccc(S(=O)(=O)N4CCCCCC4)cc3)c2)cc1,82.3,48.6,19.9,61.4*,69.0*,23.2*,25.2*
COc1cccc(CN2CCN(Cc3nc(C(C)C)cs3)CC2CCO)c1 (stereo unspecified),99.5,103.7,-1.3,-2.0,.,.,.
CC(=O)Nc1ccc(-c2csc(Nc3ccc(Cl)cn3)n2)cc1,117.9,59.7,-19.6,52.5*,46.1*,5.0,-17.5
O=C(Nc1ccc(Br)cc1)c1ccc(CSC2=NCCS2)cc1,120.8,60.8,-23.1,55.6*,34.9,-10.8,-30.7
COc1ccc(-n2c(C)nc3c(cnn3-c3ccc(Cl)cc3)c2=O)cc1,88.4,60.1,12.8,51.9*,41.7,8.8,7.7
CCOc1ccc2nc(SCC(=O)Nc3cc4c(cc3C(C)=O)OCO4)[nH]c2c1,97.6,100.3,2.7,10.9,.,.,.
CC(C)c1nnc(NC(=O)c2ccc3c(c2)OCO3)s1,79.4,32.4,21.8,78.9*,48.5*,4.2,-55.5
CC(O)/C=C/c1ccc2ccccc2n1 (stereo unspecified),112.4,104.7,-11.7,-1.3,.,.,.
CCN(CC)S(=O)(=O)c1ccc(NC(=O)c2ccc(CN3CCOCC3)cc2)cc1,88.0,47.2,10.8,66.2*,79.9*,26.4*,6.9
CN1CCN(C(=O)C2=C[C@H](c3ccccc3)C[C@H](OCc3ccc(CO)cc3)O2)CC1,102.8,.,-1.5,.,.,.,.
O=C(Nc1ccc(-c2cn3ccsc3n2)cc1)c1ccc(F)c(S(=O)(=O)N2CCOCC2)c1,93.2,66.5,7.4,44.8*,35.1,1.1,1.1
CCN=c1scc(-c2ccc3c(c2)NC(=O)CO3)n1N=C1CCCC1,88.1,43.1,13.1,73.2*,63.6*,14.2*,13.2
COCCn1c(C)cc(C(=O)CSc2nnc3ccccn23)c1C,71.9,42.5,31.1,74.5*,21.2,-0.5,-31.7
COc1cccc(NC(=S)NCc2cccs2)c1,111.4,106.0,-12.9,-3.0,.,.,.
COc1cccc(N2CCN(c3c4c(nc5ncnn35)CCC4)CC2)c1,92.8,56.5,7.8,56.1*,43.5*,12.0,16.6*
CC(OC(=O)c1ccccc1NCc1ccco1)C(=O)Nc1ncc(Cl)cc1Cl (stereo unspecified),92.6,103.5,9.2,0.2,.,.,.
O=C(Nc1ccc(Br)cc1)c1ccc(F)c(S(=O)(=O)NCc2cccs2)c1,84.3,52.0,17.3,57.1*,68.7*,16.9*,16.1*
O=c1c2sccc2nc(SCc2ccc([N+](=O)[O-])cc2)n1Cc1ccccn1,89.8,96.6,11.4,6.7,.,.,.
O=c1c(Cl)c(NCc2ccccc2)cnn1C12CC3CC(CC(C3)C1)C2,117.6,102.6,-19.7,-0.7,.,.,.
SMILES,STAT1 act,STAT3 activator,STAT1 blocker,STAT3 inh-1,STAT3 inh-2,NFkB inh STAT3ct,STAT1 inh STAT3c
Nc1ncnc(Oc2ccccc2F)c1[N+](=O)[O-],89.5,96.4,9.1,6.2,.,.,.
Cn1c(=S)[nH]c(=O)c2ncc(=O)[nH]c21,97.7,94.9,1.1,11.1,.,.,.
COc1cc(SC)ccc1C(=O)Nc1ccc(S(=O)(=O)N2CCCC2)cc1,99.7,99.6,1.6,7.0,.,.,.
CCS(=O)(=O)c1ccc(N=Nc2ccc(O)c3ncccc23)c(OC)c1,103.7,55.9,-2.2,55.4*,16.5,-4.6,-18.1
CCOC(=O)c1c(C)n(CC(O)CN(C)C)c2cc(Br)c(OC)cc12 (stereo unspecified),108.0,100.0,-10.3,4.6,.,.,.
Cc1ccc(/C=C/C(=O)NC2=NCCS2)cc1,147.1*,40.1,-51.7,70.6*,34.8,-9.2,-121.9
Cc1nc2ccc(NS(=O)(=O)c3ccc4c(c3)OCCO4)cc2s1,78.1,40.8,23.8,71.4*,66.7*,25.8*,28.2*
O=C(Nc1ccc(S(=O)(=O)Nc2ccc(F)cc2)cc1)c1ccc(CN2CCOCC2)cc1,92.5,34.8,6.1,79.6*,84.5*,30.1*,13.5
C/C(CCC(C)C)=N\Nc1cc(C)c2ccccc2n1,106.4,115.1,-10.4,-13.0,.,.,.
Oc1c(Cl)cc(Cl)cc1/C=C/c1ccc2cccc(O)c2n1,98.6,114.5,-1.8,-12.3,.,.,.
O=C(C1CCC(CNc2nc(=S)[nH]c3ccccc23)CC1)N1CCN(c2ccccn2)CC1 (stereo unspecified),91.1,58.4,9.8,50.4*,52.5*,7.9,34.7*
COc1ccc(NC(=O)c2cc3ccccn3n2)cc1,120.5,66.5,-22.6,45.7*,19.7,-29.3,-95.8
CC1Cc2cc(-c3csc(NC(=O)Cc4ccccc4)n3)ccc2N1S(C)(=O)=O (stereo unspecified),97.0,46.8,3.3,66.0*,53.1*,13.0*,9.6
c1csc(-c2ccnc3ncnn23)c1,93.5,81.3,6.5,23.7,.,.,.
COc1cc(C2CC(=O)c3c([nH]c(C(=O)OCCOC(C)C)c3C)C2)cc(OC)c1OC (stereo unspecified),76.5,55.1,26.2,58.8*,45.6*,12.0,20.8*
CC(=O)N1CCc2cc(S(=O)(=O)NC3CCCc4ccccc43)ccc21 (stereo unspecified),82.7,62.1,19.0,47.6*,46.0*,0.8,8.9
Cc1csc(N/N=C/c2ccccn2)n1,74.1,58.6,27.7,53.1*,20.5,9.6,-42.2
COc1ccc(Cl)cc1NC(=O)CN1CCc2ccccc21,101.2,115.7,-2.2,-4.7,.,.,.
COc1ccc(CC(=O)Nc2cccc(S(=O)(=O)N3CCCCCC3)c2)cc1OC,95.4,37.5,5.2,74.2*,74.6*,27.2*,19.2*
COc1ccc(/C=N/NC(=S)Nc2ccccc2[N+](=O)[O-])cc1O,102.3,21.9,-2.5,94.5*,83.1*,-6.1,-13.1
Nc1nc2c(Cl)ccc(Cl)c2s1,83.9,64.6,15.7,45.6*,40.5,-7.1,-14.3
COc1cccc(CC(=O)n2nc(N)c3cc4ccc(OC)cc4nc32)c1,98.8,67.7,1.4,45.8*,36.5,-14.3,8.1
COc1cc(/C=C2/SC(=S)N(c3c(C)n(C)n(-c4ccccc4)c3=O)C2=O)ccc1O,102.0,96.1,-3.7,6.8,.,.,.
O=C(CN1CCOCC1)Nc1ccc(Oc2ccccc2)cc1,91.0,95.5,8.5,6.7,.,.,.
